Experimental data as given in PubChem BioAssay.
Inconclusive results are not listed. The source made the active and inactive calls.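 The calls were made as follows, unless noted: active = cell viability at or below a set limit in both duplicate runs, the limit being the all-compound median minus 4 SD (cut at about 23% in these data, passing the limit was not always enough); inconclusive = no clear call, values can overlap the other calls; inactive = the rest.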

Tests used:
[1] = OD615 S. cerevisiae growth inhibition, permissive medium, pilot counter-assay, permissive growth control for S. cerevisiae lifespan shortening project (AID 705;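 active = growth inhibition above 25% in both replicates, a cutoff set 3 SD above the mean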); settings: OD615, 24 h, at 10 µM, hits give high values
Summary of the method: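 System: engineered DeaD yeast; Medium: permissive raffinose/galactose medium; Compound dosing: 10 µM single dose, 0.25% DMSO; Incubation: 4 h cell pre-growth, 24 h exposure at 30 °C; Technique: OD at 615 nm; Evaluation: growth inhibition from lowered OD615 after 24 h.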

[2] = Restrictive medium S. cerevisiae growth inhibition, OD615, pilot screen of yeast lifespan reduction project, restrictive growth control (AID 706;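 active = growth inhibition above a set limit, 3 SD over mean compound inhibition, in both replicates, cut at about 43% in these data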;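 also: modified DeaD lifespan yeast strain shifted to restrictive glucose medium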); settings: OD615, 48 h, at 10 µM, hits give high values
Summary of the method: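 Material: modified S. cerevisiae; buffer or medium: CSMM-D glucose medium; doses: one concentration, 10 µM final, 0.25% DMSO; incubation: 48 h compound exposure at 30 °C; detection: optical density at 615 nm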

[3] = viability gain of MRP-1-high H69AR cells under doxorubicin, pilot screen, MRP-1 activator project, CellTiter-Glo, duplicate (AID 807;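 active = viability increase at or above a cutoff of the median across tested compounds plus 3 SD, cut at about 8.5% in these data, passing the limit was not always enough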;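 also: compound pretreatment 18-22 h then 72 h combined with doxorubicin; 0% = doxorubicin alone and 100% = vehicle without doxorubicin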); settings: H69AR viability with doxorubicin, CellTiter-Glo luminescence; at 10 µM; hits give high values
[4] = growth suppression of beta-catenin knockout HCT116, pilot screen, human colon tumor cells (AID 823); settings: CellTiter-Glo, 60 h, at 10 µM, hits give low values;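 also: 0% = wells killed by 20 µM Hyamine and 100% = untreated DMSO cell wells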
[5] = growth suppression of PTEN-deleted HCT116, pilot screen, cell-based, HCT116 clonal line, CellTiter-Glo (AID 824;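 active = viability at or below 27.92% in each of two runs, the all-compound median minus 4 SD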;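 also: 0% = 20 µM Hyamine control and 100% = vehicle cell control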); settings: 60 h, at 10 µM, hits give low values
[6] = inhibitors of the yeast RAM network, pilot screen, dse1pr::URA3 reporter, 5-FOA selection (AID 869;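 active = inhibition over a set limit, the all-compound mean plus 3 SD, in both replicate runs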;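 also: 0% = DMSO wells with no growth and 100% = 10 µM 1-NA-PP1 with full growth; RAM network block rescues cells from 5-FOA so hits raise OD615 growth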); settings: S. cerevisiae dse1pr::URA3 5-FOA growth, OD615, 2 d; at 10 µM; hits give high values; strain carries analog-sensitive mutant Cbk1 kinase
[7] = RAM signaling pathway blockade in yeast – S. cerevisiae, Pdr1DBD-CYC8 efflux-inhibited sensitized strain, primary screen (AID 1298;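 active = RAM network inhibition above 8.4% in each of two replicates, 3 SD over the compound average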;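 also: 0% = DMSO untreated cells without growth and 100% = 10 µM 1-NA-PP1 full growth; higher means more yeast growth rescued from 5-FOA killing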); settings: S. cerevisiae cbk1-as DSE1-URA3 strain, 5-FOA growth OD615, 2 d; at 50 µM; hits give high values

Cc1cccc(NC(=O)Nc2ccc(C#N)cc2)n1
inactive: growth inhibition [1] -15.2% | growth inhibition [2] -6.73% | viability increase [3] -5.92% | inhibition [6] -0.505% | RAM network inhibition [7] 3.51%
active: viability [4] 18.1% | viability [5] 17.4%

COc1ccc(NC(=O)c2cnc3ccccn3c2=O)cc1OC
inactive: growth inhibition [1] -5.08% | growth inhibition [2] 4.28% | viability increase [3] -0.04% | viability [4] 101% | viability [5] 91.3% | inhibition [6] 0.665% | RAM network inhibition [7] 1.96%

COCCNS(=O)(=O)c1ccc(C2CNC(=O)C2)cc1 (configuration not stated)
inactive: growth inhibition [1] -7.18% | growth inhibition [2] -6.89% | viability increase [3] -1.08% | viability [4] 110% | viability [5] 104% | inhibition [6] 2.2% | RAM network inhibition [7] -1.51%

CCCN1C(=O)c2cc(C(=O)NCc3cccs3)ccc2C1O (configuration not stated)
inactive: growth inhibition [1] -5.98% | growth inhibition [2] -16.4% | viability increase [3] -0.99% | viability [4] 107% | viability [5] 96.7% | inhibition [6] 1.94% | RAM network inhibition [7] -0.69%

Cc1ccc(S(=O)(=O)N2CCC(C(=O)N[C@@H](C)C(=O)NC3CCCCC3)CC2)cc1
inactive: growth inhibition [1] -10.2% | growth inhibition [2] -17.1% | viability increase [3] 3.71% | viability [4] 97.7% | viability [5] 99.8% | inhibition [6] 2.49% | RAM network inhibition [7] 4.41%

COC(=O)c1ccsc1NC(=O)c1ccc2c(c1)OCCO2
inactive: growth inhibition [1] 2.02% | growth inhibition [2] -2.86% | viability increase [3] -4.78% | viability [4] 81% | viability [5] 68.1% | inhibition [6] 1.8% | RAM network inhibition [7] 2.08%

CCN1CCN(c2cc(C)c3cc(NC(=O)c4cnccn4)ccc3n2)CC1
inactive: growth inhibition [1] -11.2% | growth inhibition [2] 1.29% | viability increase [3] -3.82% | viability [4] 84.5% | viability [5] 89.5% | inhibition [6] -0.02% | RAM network inhibition [7] -0.42%

COc1cc2c(cc1OC)C(c1ccco1)CC(=O)N2 (configuration not stated)
inactive: growth inhibition [1] -6.61% | growth inhibition [2] -1.62% | viability increase [3] -2.43% | viability [4] 101% | viability [5] 101% | inhibition [6] 1.06% | RAM network inhibition [7] 3.34%

C=CCNc1nc2c(c(=O)n(C)c(=O)n2C)n1CC
inactive: growth inhibition [1] 1.76% | growth inhibition [2] 3.36% | viability increase [3] -2.38% | viability [4] 107% | viability [5] 99.1% | inhibition [6] 2.24% | RAM network inhibition [7] 3.73%

COCCNC(=O)CS(=O)Cc1nc(-c2ccc(Cl)cc2)oc1C (configuration not stated)
inactive: growth inhibition [1] -6.59% | growth inhibition [2] -1.85% | viability increase [3] -0.72% | viability [4] 94.7% | viability [5] 95.1% | inhibition [6] 3.21% | RAM network inhibition [7] 0.65%

COc1ccc(C2CC(c3ccc(Cl)cc3Cl)Nc3nc(N)nn32)cc1OC (configuration not stated)
inactive: growth inhibition [1] 0.16% | growth inhibition [2] 22.6% | viability increase [3] 6.01% | viability [4] 88.2% | viability [5] 85.7% | inhibition [6] 0.4% | RAM network inhibition [7] 1.22%

O=C1CCc2cc(S(=O)(=O)NC(Cc3ccccc3)C(=O)NCC3CCCO3)ccc2N1 (configuration not stated)
inactive: growth inhibition [1] -8.29% | growth inhibition [2] -8.79% | viability increase [3] -2.76% | viability [4] 94.3% | viability [5] 92.8% | inhibition [6] 2.2% | RAM network inhibition [7] 1.49%

c1ccc(-c2nnc(-c3ccccn3)nn2)nc1
active: growth inhibition [1] 34.5% | growth inhibition [2] 88.1%
inactive: viability increase [3] 0.07% | viability [4] 68.2% | viability [5] 83% | inhibition [6] -0.025% | RAM network inhibition [7] -3%

O=S1(=O)N=C(Nc2ccc(O)c(CN3CCCCC3)c2)c2ccccc21
inactive: growth inhibition [1] 5.56% | growth inhibition [2] -0.14% | viability increase [3] -3.07% | viability [4] 90.8% | viability [5] 97.1% | inhibition [6] 2.89% | RAM network inhibition [7] 6.37%

Cc1ccc(O)c(-c2cc(C(F)(F)C(F)F)nc(-c3ccccc3)n2)c1
inactive: growth inhibition [1] -21.9% | growth inhibition [2] -10.4% | viability increase [3] -5.33% | viability [4] 66.7% | viability [5] 73% | inhibition [6] 2.58% | RAM network inhibition [7] 7.06%

CN1CCN(S(=O)(=O)c2ccc3ccccc3c2)CC1
inactive: growth inhibition [1] -0.14% | growth inhibition [2] -1.93% | viability increase [3] -2.23% | viability [4] 103% | viability [5] 105% | inhibition [6] 2.92% | RAM network inhibition [7] 0.63%

Cn1c(=O)c2c(nc(SCc3cc4c(cc3Cl)OCO4)n2C)n(C)c1=O
inactive: growth inhibition [1] -5.9% | growth inhibition [2] -0.11% | viability increase [3] -0.21% | viability [4] 99.6% | viability [5] 100% | inhibition [6] 1.15% | RAM network inhibition [7] 5.36%

CCOC(=O)N1CCN(C(=O)c2ccc3c(=O)n(CCC4=CCCCC4)c(=S)[nH]c3c2)CC1
inactive: growth inhibition [1] -6.92% | growth inhibition [2] 3.16% | viability increase [3] -7.23% | viability [4] 49.1% | viability [5] 45.5% | inhibition [6] 3.38% | RAM network inhibition [7] 4.35%

Cn1c(=O)c2c(nc(Sc3ncccn3)n2Cc2ccc(Cl)cc2)n(C)c1=O
inactive: growth inhibition [1] -0.82% | growth inhibition [2] 1.5% | viability increase [3] -2.38% | viability [4] 82.4% | viability [5] 71.1% | inhibition [6] 1.8% | RAM network inhibition [7] 0.26%

Cn1c(Cn2c(=O)sc3ccccc32)nnc1SCC(=O)Nc1cccc(Cl)c1
inactive: growth inhibition [1] -3.44% | growth inhibition [2] -16.1% | viability increase [3] -0.83% | viability [4] 99.6% | viability [5] 98.8% | inhibition [6] 2.58% | RAM network inhibition [7] 2.23%

CC(=O)NC(O)C(=O)c1ccccc1 (configuration not stated)
inactive: growth inhibition [1] 5.71% | growth inhibition [2] 3.38% | viability increase [3] -2.24% | viability [4] 97% | viability [5] 89.6% | inhibition [6] -0.095% | RAM network inhibition [7] 3.35%

COc1ccc(C(C#N)Nc2ccccc2OC)cc1 (configuration not stated)
inactive: growth inhibition [1] -7.99% | growth inhibition [2] -12.7% | viability increase [3] -2.75% | viability [4] 80.9% | viability [5] 96% | inhibition [6] 0.35% | RAM network inhibition [7] 2.51%

O=C(Nc1ccc2nc3n(c(=O)c2c1)CCCCC3)c1ccccn1
inactive: growth inhibition [1] -2.29% | growth inhibition [2] 2.34% | viability increase [3] 1.28% | viability [4] 102% | viability [5] 107% | inhibition [6] 0.8% | RAM network inhibition [7] -2.05%

Cc1oc(-c2cccs2)nc1CS(=O)CC(=O)NCCc1ccccc1 (configuration not stated)
inactive: growth inhibition [1] 0.14% | growth inhibition [2] 34.7% | viability increase [3] -0.31% | viability [4] 86.1% | viability [5] 97.5% | inhibition [6] 2.6% | RAM network inhibition [7] 7.8%

CCOc1ccc(N2CCCCn3c2nc2c3c(=O)[nH]c(=O)n2C)cc1
inactive: growth inhibition [1] -21.9% | growth inhibition [2] -16.5% | viability increase [3] -1.1% | viability [4] 97.8% | viability [5] 98% | inhibition [6] 1.5% | RAM network inhibition [7] 2.47%

O=C(O)CN(Cc1ccco1)S(=O)(=O)c1ccccc1
inactive: growth inhibition [1] -15.2% | growth inhibition [2] -13% | viability increase [3] -1.97% | viability [4] 95.7% | viability [5] 98.3% | inhibition [6] 2.67% | RAM network inhibition [7] 2.35%

CC1=NC2(CCCc3c2no[n+]3[O-])N(O)C1(C)C (configuration not stated)
inactive: growth inhibition [1] 6.66% | growth inhibition [2] 3.75% | viability increase [3] -1.89% | viability [4] 101% | viability [5] 98.7% | inhibition [6] 1.36% | RAM network inhibition [7] 1.51%

O=C(Nc1nc(-c2ccc3c(c2)OCO3)cs1)C1COc2ccccc2O1 (configuration not stated)
inactive: growth inhibition [1] 0.51% | growth inhibition [2] 3.12% | viability increase [3] 1.56% | viability [4] 99.8% | viability [5] 88.9% | inhibition [6] 2.81% | RAM network inhibition [7] 4.11%

CCOCCn1c(CN2CCC(C)CC2)nc2c1c(=O)n(C)c(=O)n2C
inactive: growth inhibition [1] 7.15% | growth inhibition [2] -2.44% | viability increase [3] -1.22% | viability [4] 91.8% | viability [5] 91.5% | inhibition [6] 0.02% | RAM network inhibition [7] -0.56%

CCCc1c(C(=O)OCC)[nH]c2c1C(=O)CCC2
inactive: growth inhibition [1] 1.82% | growth inhibition [2] 2.14% | viability increase [3] -2.07% | viability [4] 107% | viability [5] 95.3% | inhibition [6] 1.46% | RAM network inhibition [7] 2.61%

CCOCCn1c(N(C)Cc2ccccc2)nc2c1c(=O)[nH]c(=O)n2C
inactive: growth inhibition [1] -10.9% | growth inhibition [2] -6.11% | viability increase [3] 0.04% | viability [4] 101% | viability [5] 95.6% | inhibition [6] 0.985% | RAM network inhibition [7] 5.77%

CSc1nc2sc3c(c2c(=O)n1C)CCCC3
inactive: growth inhibition [1] 7.93% | growth inhibition [2] 8.89% | viability increase [3] -0.98% | viability [4] 99.9% | viability [5] 94.7% | inhibition [6] 0.695% | RAM network inhibition [7] 3.94%

CC(=O)NCC(=O)NC1(C(=O)NC2CCCC2)CCCCC1
inactive: growth inhibition [1] -1.73% | growth inhibition [2] -24.5% | viability increase [3] -0.35% | viability [4] 97.8% | viability [5] 99.6% | inhibition [6] 4.11% | RAM network inhibition [7] 2.03%

CCCc1cc(=O)[nH]c(SCC(=O)N2CCN(S(=O)(=O)c3ccc(C)cc3)C2)n1
inactive: growth inhibition [1] -4.67% | growth inhibition [2] -21.2% | viability increase [3] -1.75% | viability [4] 98.8% | viability [5] 85.6% | inhibition [6] 2.64% | RAM network inhibition [7] 3.8%

O=C(CCCn1c(=O)[nH]c2ccccc2c1=O)N1CCN(c2ccccn2)CC1
inactive: growth inhibition [1] -3.37% | growth inhibition [2] -16.9% | viability increase [3] -3.43% | viability [4] 98.3% | viability [5] 96.2% | inhibition [6] 2.37% | RAM network inhibition [7] 3.32%

Cc1cc(C(=O)OCc2nnc(-c3ccccc3)o2)c(C)n1-c1ccccc1
inactive: growth inhibition [1] -4.06% | growth inhibition [2] -12% | viability increase [3] -1.07% | viability [4] 84.4% | viability [5] 80.6% | inhibition [6] 0.125% | RAM network inhibition [7] 2.44%
